Source: PubChem BioAssay
Fh CTSL1 inh = counter-screen for PFM18AAP inhibitors: inhibitors of F. hepatica cathepsin L1 | AID 1906 | actives 0.49% (n = 300,000) | inhibition, % at 5.96 µM | recombinant F. hepatica cathepsin L1, Z-Leu-Arg-MCA fluorescence;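 active = inhibition above the mean of all tested compounds plus 3 SD, set per screening campaign, cut at about 17% in these data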
PREPL inhibitor = human PREPL enzyme inhibition; recombinant PREPL, fluorescence polarization activity-based probe; inhibition, % at 5.96 µM; actives 0.68% (n = 320,000); AID 2751; in the data active = inhibition above about 43%
PP1 counter = PP1-alpha (human) inhibition in PP5 counter-screen. P62136. purified PP1alpha, OMFP fluorescence. inhibition, % at 6.7 µM. actives 0.9% (n = 320,000);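 active = inhibition above the mean inhibition of all tested compounds plus 3 SD, computed separately for each screening campaign, cut at about 15% in these data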
UCH37 inh = blocks the human deubiquitinase UCH37 | AID 588478 | actives 0.33% (n = 330,000) | Q9Y5K5 | inhibition, % (concentration not given with the values) | purified proteasome/UCH37, Ub-AMC cleavage fluorescence;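 active = mean inhibition over replicate wells above about 20%, limit read from the data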
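Material: human UCH37 enzyme supplied as purified proteasome complex / Amount: 0.15 nM proteasome as dispensed / Buffer or medium: pH 7.4 Tris-HCl (50 mM) with ovalbumin, ATP-MgCl2, DTT / Times: preincubation 30 min, reaction 25 min, room temperature / Technique: AMC fluorescence from Ub-AMC cleavage, excitation 355 nm, emission 460 nm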
UBC13 inh = blocks human UBC13 polyubiquitin chain formation; TR-FRET; inhibition, % at 20 µM; actives 0.47% (n = 330,000); AID 485273; in the data active = inhibition above about 45%, passing the limit was not always enough
Target sequence (P61088 whole entry, looked up): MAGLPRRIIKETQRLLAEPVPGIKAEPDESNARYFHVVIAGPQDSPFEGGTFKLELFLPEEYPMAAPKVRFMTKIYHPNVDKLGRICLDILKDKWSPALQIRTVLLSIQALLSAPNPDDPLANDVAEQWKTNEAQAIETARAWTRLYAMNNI
PP5 primary = blocks human protein phosphatase 5 activity | inhibition, % at 6.7 µM | purified PP5c, OMFP substrate fluorescence | actives 0.18% (n = 320,000) | P53041;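 active = inhibition above the campaign's mean inhibition across all tested compounds plus 3 SD, cut at about 9.5% in these data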
Target sequence (P53041 whole entry, looked up): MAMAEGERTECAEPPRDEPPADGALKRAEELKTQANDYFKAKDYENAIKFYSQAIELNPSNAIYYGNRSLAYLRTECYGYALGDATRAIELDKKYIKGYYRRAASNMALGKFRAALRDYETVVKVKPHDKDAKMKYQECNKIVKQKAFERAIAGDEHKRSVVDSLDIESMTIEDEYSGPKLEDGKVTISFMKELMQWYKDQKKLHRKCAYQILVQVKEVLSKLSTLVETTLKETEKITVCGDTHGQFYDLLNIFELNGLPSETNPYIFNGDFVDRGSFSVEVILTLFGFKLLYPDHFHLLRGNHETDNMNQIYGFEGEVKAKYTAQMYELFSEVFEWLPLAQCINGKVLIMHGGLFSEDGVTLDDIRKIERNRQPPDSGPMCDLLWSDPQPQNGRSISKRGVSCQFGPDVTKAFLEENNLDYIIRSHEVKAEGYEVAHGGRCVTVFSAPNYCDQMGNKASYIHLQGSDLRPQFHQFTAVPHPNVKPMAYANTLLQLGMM
A number is an active result; 0 = inactive; ? = inconclusive; - = no result shown. Rows were chosen to be rich in hits. Some 2.3% of all compounds tested hit in one or more screens of this group.

SMILES	Fh CTSL1 inh	PREPL inhibitor	PP1 counter	UCH37 inh	UBC13 inh	PP5 primary
Cc1cccc(OCC(=O)Nc2ccc(C(=O)c3ccc(C(=O)O)cc3)cc2)c1	0	0	0	35	0	0
COc1ccc(OC)c(C=NNC(=O)CSc2nnc(CCCc3ccc(OC)c(C)c3)o2)c1	-	-	-	0	-	-
CCn1ncc(C=NN=C2CCC3C4CCc5cc(O)ccc5C4CCC23C)c1C (stereo not given)	-	-	-	0	-	-
CCOC(=O)C1C2C=CC3(CN(c4ccccc4CC)C(=O)C13)O2 (stereo not given)	0	0	0	0	0	0
COc1cc(OC)cc(C(=O)N[C@H](C(=O)OCC(=O)c2ccc(F)cc2)C(C)C)c1	18	0	0	0	0	0
CCN(CC)S(=O)(=O)c1ccc2nnn(OCC(=O)Nc3cccc(C#N)c3)c2c1	81	0	0	0	0	0
Cc1oc(-c2cccc(Cl)c2)nc1CS(=O)(=O)CC(=O)NCCN1CCOCC1	0	0	0	0	0	0
CC(=NNC(=O)c1cccc(F)c1)c1ccc(NC(=O)Cc2ccccc2)cc1	-	-	-	0	-	-
c1coc(C2Nc3cccc4cccc(c34)N2)c1	0	43	0	-	0	0
O=C(c1ccc2ccccc2c1)C1CCCN(C(=O)c2cccnc2)C1 (stereo not given)	-	-	-	0	0	-
O=C(NC1CCCCCCC1)c1cc([N+](=O)[O-])ccc1Cl	0	0	0	0	0	0
O=C(NC1CCCCC1)c1cc([N+](=O)[O-])ccc1N1CCCC1	34	0	0	0	0	0
C=CCC[C@H](Cc1ccc(F)cc1)C(=O)OC[C@@H](Cc1c[nH]c2ccccc12)NC(=O)[C@@H](CC=C)CC(=O)N[C@@H](CO)Cc1ccccc1	-	0	-	0	0	-
CCOCCCNC1=C(Cl)C(=O)c2ccccc2C1=O	0	0	0	24	0	0
CCOC(=O)N1CCN(S(=O)(=O)c2ccc(C(=O)NNc3nc4c(C)cccc4s3)cc2)CC1	0	0	0	0	0	0
Cc1cccc(NC2=C(Cl)C(=O)OC2OC(=O)c2ccco2)c1 (stereo not given)	0	0	0	0	0	0
CCC(C)C(NC(=O)c1ccccc1NC(=O)c1ccc(OC)cc1)C(=O)NCc1ccco1 (stereo not given)	45	0	0	0	0	0
C=C(C)C(=O)Nc1cccc(C2=NOC3(C2)C[C@H](C(N)=O)N(C(=O)CC)C3)c1 (stereo not given in full)	0	0	0	0	0	0
Cc1nc(N2CCN(c3ccccn3)CC2)c2c(C)c(C(=O)Nc3c(C)cc(Br)cc3C)sc2n1	19	0	0	0	?	0
O=C(Cc1ccc(F)cc1)NN=Cc1ccncc1	-	-	-	0	-	-
COC(=O)CSc1nnc([C@H](CC(C)C)NC(=O)OC(C)(C)C)o1	52.1	0	0	0	0	0
O=C(NCc1ccco1)/C(=C/c1ccco1)NC(=O)c1ccc(Br)o1	17	0	0	0	0	0
CCN(C(=O)c1ccccc1)c1ccc([N+](=O)[O-])cc1	0	0	0	0	0	0
COc1cc(OC)cc(C(=O)Nc2ccc(-c3nc4ccccc4o3)cc2)c1	0	0	0	0	0	0
O=C(c1ccco1)N1CCN(C(c2ccccc2Cl)c2nnnn2CC2CCCO2)CC1 (stereo not given)	19	0	0	0	0	0
SMILES	Fh CTSL1 inh	PREPL inhibitor	PP1 counter	UCH37 inh	UBC13 inh	PP5 primary
COc1ccc(C=NNC(=O)c2c(C)nc3ccccn23)cc1[N+](=O)[O-]	-	-	-	0	-	-
O=C(NN=Cc1cn[nH]c1-c1ccc(F)cc1)c1ccncc1	-	-	-	0	-	-
CC(CC(=O)NC12CC3CC(CC(C3)C1)C2)=NNC(=O)c1ccc(C)cc1	-	-	-	0	-	-
CC(C)c1ccc(C=NNC(=O)c2nnn(-c3nonc3N)c2CSC2=NCCS2)cc1	-	-	-	0	-	-
Cc1ccc2nc(Cl)c(C=Nn3c(C)nnc3C)cc2c1	-	-	-	0	-	-
COc1cc(C=NNC(=O)C2CC3C=CC2C3)ccc1O (stereo not given)	-	-	-	0	-	-
CCOc1ccccc1NC(=O)COC(=O)C(CC(C)C)N1C(=O)C2CC=CCC2C1=O (stereo not given)	0	0	0	0	0	0
COc1ccc(Cc2nc3ccccc3n2CC(=O)NN=Cc2ccccc2)cc1OC	-	-	-	0	-	-
COc1ccccc1N(CC(=O)NC1CCCCC1)C(=O)CCC(=O)Nc1nccs1	0	0	0	0	0	0
Cc1ccc2c(c1)C(=NO)CCS2	-	-	-	0	-	-
Cc1ccc(Nc2nc(NN=Cc3ccc4c(c3)OCO4)nc(N3CCOCC3)n2)cc1	-	-	-	0	-	-
Cc1ccc(OCCCN2C(=O)C(=O)c3cc(C)ccc32)cc1	0	0	17	0	0	0
O=C(O)CCC1c2cc3c4cc2OC2Oc5cc6c(cc51)C(CCC(=O)O)c1cc5c7cc1OC(O6)c1cc6cc(c1)Oc1cc(cc(C(=O)O)c1)Oc1cc8cc(c1)C(Oc1cc(c(cc1C5CCC(=O)O)C3CCC(=O)O)OC(O4)c1cc(cc(c1)Oc1cc(cc(C(=O)O)c1)O8)Oc1cc(cc(C(=O)O)c1)Oc1cc(cc2c1)Oc1cc(cc(C(=O)O)c1)O6)O7 (stereo not given)	22	0	91	-	122	13
CN1/C(=C\C=NNC(=O)c2ccc(O)cc2)C(C)(C)c2ccccc21	-	-	-	0	-	-
CCc1cc2c(SCC(=O)c3ccccc3)ncnc2s1	19	0	0	0	0	0
COC(=O)c1c(NC(=O)CN2C(=O)NC3(CCc4ccccc4C3)C2=O)sc2c1CCCCC2 (stereo not given)	0	0	15	0	0	0
Cc1cc(NC(=O)C23CC4CC(CC(C4)C2)C3)n[nH]1	19.7	0	0	0	0	0
CC1CC(c2ccccc2)n2nc(NC(=O)CCc3ccccc3)nc2N1 (stereo not given)	0	0	18	0	0	0
CC(=NNc1ccccc1C(=O)O)c1ccncc1	-	-	-	0	-	-
Cc1cc(N/N=C/c2ccc(O)cc2O)nc(N2CCOCC2)n1	0	0	0	-	0	0
O=C(COC(=O)CNC(=O)C1CCCCC1)Nc1ccc(Cl)cn1	29	0	0	0	0	0
O=C(/C=C/c1ccco1)N1CCCC(c2ccccc2)C1 (stereo not given)	0	0	0	26	0	0
O=C(O)CCN1C(=O)/C(=C\c2cccc(Oc3ccccc3)c2)SC1=S	0	0	0	21	0	0
O=C(NN=Cc1ccc(Cl)cc1Cl)c1ccc(-n2cnnn2)cc1	-	-	-	0	-	-
CCc1ccc(-c2cn(-c3nc(C)cc(C)n3)c(=N)o2)cc1	61	0	0	0	0	0
SMILES	Fh CTSL1 inh	PREPL inhibitor	PP1 counter	UCH37 inh	UBC13 inh	PP5 primary
O=C(O)COc1ccc(/C=C2/SC(=S)N(Cc3ccccc3)C2=O)cc1	0	0	15	0	0	0
C/C(=N\NC(N)=S)C1(C)CC2(CC(C)(C)OC2=O)C(=O)O1 (stereo not given)	19	0	0	-	0	0
Cc1ccccc1N(CC(=O)NC1CCCCC1)C(=O)CCC(=O)Nc1nccs1	0	0	17	0	0	0
Cn1c(=O)c2ccccc2n2c(CCl)nnc12	27.6	0	0	0	0	0
O=C(NN=C/C=C/c1ccco1)c1cnccn1	-	-	-	24.6	-	-
O=C1NC(=Nc2ccc(O)cc2)S/C1=C\C=C\c1ccco1	0	0	15.6	0	0	0
COc1cccc(N=Cc2nc(-c3ccccc3)oc2OC(C)=O)c1	28	0	0	0	0	0
COc1ccccc1C(=O)NCC(=O)NN=C(C)Cc1ccccc1	-	-	-	0	-	-
CSCC[C@H](NC(=O)OC(C)(C)C)c1nnc(SCC(=O)Nc2ccc(C)cc2C)o1	68.4	0	0	0	0	0
